Test [1] deals with T1, Adenosine receptor A2a (Homo sapiens, UniProt P29274). In words: Antagonist activity at human adenosine receptor A2a expressed in CHO cell membranes assessed as inhibition of NECA-induced cAMP accumulation measured as NECA EC50 at 7 uM incubated for 15 mins in presence of [3H]cAMP by liquid scintillation counting (Rvb = 77 nM). (Cyclic AMP is a second messenger, typically raised through Gs and lowered through Gi signalling.)

The target of test [2] is T1, Adenosine receptor A2a. As to the kind of experiment: Antagonist activity at human adenosine receptor A2a expressed in CHO cell membranes assessed as inhibition of NECA-induced cAMP accumulation measured as NECA EC50 at 5 uM incubated for 15 mins in presence of [3H]cAMP by liquid scintillation counting (Rvb = 68 nM). The procedure, abridged: (§1)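 Stably transfected CHO cells (human A2A or A2B) grown in DMEM-F12 with 10% FCS at 37 °C, 5% CO2. The cells were seeded at 200,000/well, washed after 24 h and held 2 h in HBSS (pH 7.3) with 1 U/ml adenosine deaminase. Ro20-1724 was added to 40 µM final for 15 min, then NECA dilutions ± one fixed test concentration in 2.5% DMSO, in duplicate.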

The target of test [3] is T2, Adenosine receptor A2b (Homo sapiens, UniProt P29275).
T2 sequence (P29275 whole entry): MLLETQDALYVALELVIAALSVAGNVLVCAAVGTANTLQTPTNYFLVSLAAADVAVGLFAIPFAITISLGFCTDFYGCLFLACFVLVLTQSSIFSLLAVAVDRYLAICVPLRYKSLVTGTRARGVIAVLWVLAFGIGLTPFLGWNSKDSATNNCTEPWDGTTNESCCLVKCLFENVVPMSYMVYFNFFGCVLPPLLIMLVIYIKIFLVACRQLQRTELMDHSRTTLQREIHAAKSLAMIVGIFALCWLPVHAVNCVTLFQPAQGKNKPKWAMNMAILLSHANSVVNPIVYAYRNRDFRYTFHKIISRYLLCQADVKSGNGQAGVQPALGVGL
As to the kind of experiment: Antagonist activity at human adenosine receptor A2b expressed in CHO cell membranes assessed as inhibition of NECA-induced cAMP accumulation measured as NECA EC50 at 2 uM incubated for 15 mins in presence of [3H]cAMP by liquid scintillation counting (Rvb = 73 nM). The procedure, abridged:
as §1

One may read the EC50 as the concentration needed to bring the measured effect to its halfway point.

T1 sequence (P29274 whole entry): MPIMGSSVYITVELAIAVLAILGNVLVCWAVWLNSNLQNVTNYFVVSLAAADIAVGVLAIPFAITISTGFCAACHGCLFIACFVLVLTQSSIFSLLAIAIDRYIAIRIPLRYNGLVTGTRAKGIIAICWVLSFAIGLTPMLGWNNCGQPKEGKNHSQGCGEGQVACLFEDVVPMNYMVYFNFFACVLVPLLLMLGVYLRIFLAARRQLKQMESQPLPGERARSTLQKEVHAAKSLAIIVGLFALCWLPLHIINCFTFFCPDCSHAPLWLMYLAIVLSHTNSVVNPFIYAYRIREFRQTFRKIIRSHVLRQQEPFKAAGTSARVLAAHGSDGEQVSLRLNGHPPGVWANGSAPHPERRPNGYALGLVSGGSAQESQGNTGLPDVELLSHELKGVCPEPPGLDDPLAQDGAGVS

In the case of `Cn1c(=O)c2c(nc3n2CCCN3CCc2ccc(O)cc2)n(C)c1=O` [9-(4-hydroxyphenethyl)-1,3-dimethyl-6,7,8,9-tetrahydropyrimido[1,2-a]purine-2,4(1H,3H)-dione], the 50% effective concentration (EC50) in test [1] came to 302 nM. As to `CCN(CC)CCOc1ccc(CCN2CCCn3c2nc2c3c(=O)n(C)c(=O)n2C)cc1`, the EC50 in test [2] is 460 nM.

Regarding `CCCCn1c(=O)c2c(nc3n2CCCN3CCc2ccc(OCCN(CC)CC)cc2)n(CCCC)c1=O`, the EC50 in test [3] was 335 nM.
